{
  "source": "ChEMBL document CHEMBL2321851",
  "about": "“Synthesis and biological evaluation of novel coumarin-pyrazoline hybrids endowed with phenylsulfonyl moiety as antitumor agents” (Eur J Med Chem, 2013)",
  "note": "Calls of active or inactive are those of the source. The rule behind the calls is not given here.",
  "data": [
    {"system": "NCI-H23", "assay": "Growth inhibition of human NCI-H23 cells at 10 uM after 48 hrs by sulforhodamine B assay", "format": "functional, cell-based", "method_in_brief": "(§1)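 NCI-60 one-dose primary screen at 10^-5 M. Cells grown in RPMI 1640 with 5% FBS and 2 mM L-glutamine and plated by doubling time. Preincubated 24 h at 37 °C under 5% CO2. Drug exposure 48 h. Cells fixed with cold TCA and stained with 0.4% SRB; absorbance read at 515 nm. Reported as percent growth of treated versus untreated control.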", "values": [
      {"smiles": "COc1ccc2ccc(=O)oc2c1C1=NN(S(=O)(=O)c2ccccc2)C(c2cccs2)C1", "note": "(centres undefined)", "growth inhibition (GI)": "inactive"},
      {"smiles": "COc1ccc2ccc(=O)oc2c1C1=NN(S(=O)(=O)c2ccccc2)C(c2ccc(C)o2)C1", "note": "(centres undefined)", "growth inhibition (GI)": "inactive"},
      {"smiles": "COc1ccc2ccc(=O)oc2c1C1=NN(c2ccc(S(N)(=O)=O)cc2)C(c2ccc(C)o2)C1", "note": "(centres undefined)", "growth inhibition (GI)": "inactive"}
    ]},
    {"system": "CCRF-CEM", "assay": "Growth inhibition of human CCRF-CEM cells at 10 uM after 48 hrs by sulforhodamine B assay", "format": "functional, cell-based", "method_in_brief": "(§2)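 Single-dose primary screen at 10^-5 M across the ~60-line panel grown in RPMI 1640 with 5% FBS and 2 mM glutamine, 48 h exposure at 37 °C. Cells TCA-fixed and SRB-stained, absorbance at 515 nm. Output is percent growth of treated versus untreated control cells.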", "values": [
      {"smiles": "COc1ccc2ccc(=O)oc2c1C1=NN(S(=O)(=O)c2ccccc2)C(c2cccs2)C1", "note": "(centres undefined)", "growth inhibition (GI)": "inactive"},
      {"smiles": "COc1ccc2ccc(=O)oc2c1C1=NN(S(=O)(=O)c2ccccc2)C(c2ccc(C)o2)C1", "note": "(centres undefined)", "growth inhibition (GI)": "inactive"},
      {"smiles": "COc1ccc2ccc(=O)oc2c1C1=NN(c2ccc(S(N)(=O)=O)cc2)C(c2ccc(C)o2)C1", "note": "(centres undefined)", "growth inhibition (GI)": "inactive"}
    ]},
    {"system": "HOP-92", "assay": "Growth inhibition of human HOP92 cells at 10 uM after 48 hrs by sulforhodamine B assay", "format": "functional, cell-based", "method_in_brief": "as §2", "values": [
      {"smiles": "COc1ccc2ccc(=O)oc2c1C1=NN(S(=O)(=O)c2ccccc2)C(c2cccs2)C1", "note": "(centres undefined)", "growth inhibition (GI)": "inactive"},
      {"smiles": "COc1ccc2ccc(=O)oc2c1C1=NN(S(=O)(=O)c2ccccc2)C(c2ccc(C)o2)C1", "note": "(centres undefined)", "growth inhibition (GI)": "inactive"},
      {"smiles": "COc1ccc2ccc(=O)oc2c1C1=NN(c2ccc(S(N)(=O)=O)cc2)C(c2ccc(C)o2)C1", "note": "(centres undefined)", "growth inhibition (GI)": "inactive"}
    ]},
    {"system": "SK-MEL-2", "assay": "Growth inhibition of human SK-MEL-2 cells at 10 uM after 48 hrs by sulforhodamine B assay", "format": "functional, cell-based", "method_in_brief": "as §1", "values": [
      {"smiles": "COc1ccc2ccc(=O)oc2c1C1=NN(S(=O)(=O)c2ccccc2)C(c2cccs2)C1", "note": "(centres undefined)", "growth inhibition (GI)": "inactive"},
      {"smiles": "COc1ccc2ccc(=O)oc2c1C1=NN(S(=O)(=O)c2ccccc2)C(c2ccc(C)o2)C1", "note": "(centres undefined)", "growth inhibition (GI)": "inactive"},
      {"smiles": "COc1ccc2ccc(=O)oc2c1C1=NN(c2ccc(S(N)(=O)=O)cc2)C(c2ccc(C)o2)C1", "note": "(centres undefined)", "growth inhibition (GI)": "inactive"}
    ]},
    {"system": "T47D", "assay": "Growth inhibition of human T47D cells at 10 uM after 48 hrs by sulforhodamine B assay", "format": "functional, cell-based", "method_in_brief": "(§3)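 NCI-60 one-dose primary screen at 10^-5 M. Cells were grown in RPMI 1640 with 5% FBS and 2 mM L-glutamine and plated at 5,000–40,000 cells/well depending on doubling time. After 24 h preincubation at 37 °C in 5% CO2, drug was added for 48 h. Cells were fixed with TCA and stained with SRB, and absorbance was read at 515 nm. Values are growth percent versus untreated control.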", "values": [
      {"smiles": "COc1ccc2ccc(=O)oc2c1C1=NN(S(=O)(=O)c2ccccc2)C(c2cccs2)C1", "note": "(centres undefined)", "growth inhibition (GI)": "inactive"},
      {"smiles": "COc1ccc2ccc(=O)oc2c1C1=NN(S(=O)(=O)c2ccccc2)C(c2ccc(C)o2)C1", "note": "(centres undefined)", "growth inhibition (GI)": "inactive"},
      {"smiles": "COc1ccc2ccc(=O)oc2c1C1=NN(c2ccc(S(N)(=O)=O)cc2)C(c2ccc(C)o2)C1", "note": "(centres undefined)", "growth inhibition (GI)": "inactive"}
    ]},
    {"system": "IGROV-1", "assay": "Growth inhibition of human IGROV1 cells at 10 uM after 48 hrs by sulforhodamine B assay", "format": "functional, cell-based", "method_in_brief": "as §2", "values": [
      {"smiles": "COc1ccc2ccc(=O)oc2c1C1=NN(S(=O)(=O)c2ccccc2)C(c2cccs2)C1", "note": "(centres undefined)", "growth inhibition (GI)": "inactive"},
      {"smiles": "COc1ccc2ccc(=O)oc2c1C1=NN(S(=O)(=O)c2ccccc2)C(c2ccc(C)o2)C1", "note": "(centres undefined)", "growth inhibition (GI)": "inactive"},
      {"smiles": "COc1ccc2ccc(=O)oc2c1C1=NN(c2ccc(S(N)(=O)=O)cc2)C(c2ccc(C)o2)C1", "note": "(centres undefined)", "growth inhibition (GI)": "inactive"}
    ]},
    {"system": "SK-OV-3", "assay": "Growth inhibition of human SKOV3 cells at 10 uM after 48 hrs by sulforhodamine B assay", "format": "functional, cell-based", "method_in_brief": "as §1", "values": [
      {"smiles": "COc1ccc2ccc(=O)oc2c1C1=NN(S(=O)(=O)c2ccccc2)C(c2cccs2)C1", "note": "(centres undefined)", "growth inhibition (GI)": "inactive"},
      {"smiles": "COc1ccc2ccc(=O)oc2c1C1=NN(S(=O)(=O)c2ccccc2)C(c2ccc(C)o2)C1", "note": "(centres undefined)", "growth inhibition (GI)": "inactive"},
      {"smiles": "COc1ccc2ccc(=O)oc2c1C1=NN(c2ccc(S(N)(=O)=O)cc2)C(c2ccc(C)o2)C1", "note": "(centres undefined)", "growth inhibition (GI)": "inactive"}
    ]},
    {"system": "U-251", "assay": "Growth inhibition of human U251 cells at 10 uM after 48 hrs by sulforhodamine B assay", "format": "functional, cell-based", "method_in_brief": "as §3", "values": [
      {"smiles": "COc1ccc2ccc(=O)oc2c1C1=NN(S(=O)(=O)c2ccccc2)C(c2cccs2)C1", "note": "(centres undefined)", "growth inhibition (GI)": "inactive"},
      {"smiles": "COc1ccc2ccc(=O)oc2c1C1=NN(S(=O)(=O)c2ccccc2)C(c2ccc(C)o2)C1", "note": "(centres undefined)", "growth inhibition (GI)": "inactive"},
      {"smiles": "COc1ccc2ccc(=O)oc2c1C1=NN(c2ccc(S(N)(=O)=O)cc2)C(c2ccc(C)o2)C1", "note": "(centres undefined)", "growth inhibition (GI)": "inactive"}
    ]},
    {"system": "OVCAR-8", "assay": "Growth inhibition of human OVCAR8 cells at 10 uM after 48 hrs by sulforhodamine B assay", "format": "functional, cell-based", "method_in_brief": "as §1", "values": [
      {"smiles": "COc1ccc2ccc(=O)oc2c1C1=NN(S(=O)(=O)c2ccccc2)C(c2cccs2)C1", "note": "(centres undefined)", "growth inhibition (GI)": "inactive"},
      {"smiles": "COc1ccc2ccc(=O)oc2c1C1=NN(S(=O)(=O)c2ccccc2)C(c2ccc(C)o2)C1", "note": "(centres undefined)", "growth inhibition (GI)": "inactive"},
      {"smiles": "COc1ccc2ccc(=O)oc2c1C1=NN(c2ccc(S(N)(=O)=O)cc2)C(c2ccc(C)o2)C1", "note": "(centres undefined)", "growth inhibition (GI)": "inactive"}
    ]},
    {"system": "K562", "assay": "Growth inhibition of human K562 cells at 10 uM after 48 hrs by sulforhodamine B assay", "format": "functional, cell-based", "method_in_brief": "as §2", "values": [
      {"smiles": "COc1ccc2ccc(=O)oc2c1C1=NN(S(=O)(=O)c2ccccc2)C(c2cccs2)C1", "note": "(centres undefined)", "growth inhibition (GI)": "inactive"},
      {"smiles": "COc1ccc2ccc(=O)oc2c1C1=NN(S(=O)(=O)c2ccccc2)C(c2ccc(C)o2)C1", "note": "(centres undefined)", "growth inhibition (GI)": "inactive"},
      {"smiles": "COc1ccc2ccc(=O)oc2c1C1=NN(c2ccc(S(N)(=O)=O)cc2)C(c2ccc(C)o2)C1", "note": "(centres undefined)", "growth inhibition (GI)": "inactive"}
    ]},
    {"system": "RXF 393", "assay": "Growth inhibition of human RXF393 cells at 10 uM after 48 hrs by sulforhodamine B assay", "format": "functional, cell-based", "method_in_brief": "as §1", "values": [
      {"smiles": "COc1ccc2ccc(=O)oc2c1C1=NN(S(=O)(=O)c2ccccc2)C(c2cccs2)C1", "note": "(centres undefined)", "growth inhibition (GI)": "inactive"},
      {"smiles": "COc1ccc2ccc(=O)oc2c1C1=NN(S(=O)(=O)c2ccccc2)C(c2ccc(C)o2)C1", "note": "(centres undefined)", "growth inhibition (GI)": "inactive"},
      {"smiles": "COc1ccc2ccc(=O)oc2c1C1=NN(c2ccc(S(N)(=O)=O)cc2)C(c2ccc(C)o2)C1", "note": "(centres undefined)", "growth inhibition (GI)": "inactive"}
    ]},
    {"system": "SK-MEL-5", "assay": "Growth inhibition of human SK-MEL-5 cells at 10 uM after 48 hrs by sulforhodamine B assay", "format": "functional, cell-based", "method_in_brief": "as §1", "values": [
      {"smiles": "COc1ccc2ccc(=O)oc2c1C1=NN(S(=O)(=O)c2ccccc2)C(c2cccs2)C1", "note": "(centres undefined)", "growth inhibition (GI)": "inactive"},
      {"smiles": "COc1ccc2ccc(=O)oc2c1C1=NN(S(=O)(=O)c2ccccc2)C(c2ccc(C)o2)C1", "note": "(centres undefined)", "growth inhibition (GI)": "inactive"},
      {"smiles": "COc1ccc2ccc(=O)oc2c1C1=NN(c2ccc(S(N)(=O)=O)cc2)C(c2ccc(C)o2)C1", "note": "(centres undefined)", "growth inhibition (GI)": "inactive"}
    ]},
    {"system": "Malme-3M", "assay": "Growth inhibition of human MALME-3M cells at 10 uM after 48 hrs by sulforhodamine B assay", "format": "functional, cell-based", "method_in_brief": "as §2", "values": [
      {"smiles": "COc1ccc2ccc(=O)oc2c1C1=NN(S(=O)(=O)c2ccccc2)C(c2cccs2)C1", "note": "(centres undefined)", "growth inhibition (GI)": "inactive"},
      {"smiles": "COc1ccc2ccc(=O)oc2c1C1=NN(S(=O)(=O)c2ccccc2)C(c2ccc(C)o2)C1", "note": "(centres undefined)", "growth inhibition (GI)": "inactive"},
      {"smiles": "COc1ccc2ccc(=O)oc2c1C1=NN(c2ccc(S(N)(=O)=O)cc2)C(c2ccc(C)o2)C1", "note": "(centres undefined)", "growth inhibition (GI)": "inactive"}
    ]}
  ]
}
